Active and inactive are the calls of the source. The calls are words filed in the database; no cut-off is given here.
Tests used:
Rattus norvegicus [1] = assay: Neurotoxicity in Sprague-Dawley rat at 30 mg/kg, po after 4 hrs; assay type: toxicity, organism-based; conditions: in vivo
In short: (§1)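 Sprague-Dawley rats were given 30 mg/kg orally in 0.5% methylcellulose. Neurotoxicity was checked at 0.25, 0.5, 1.0, 2.0 and 4 h after dosing. Results are given as number of rats showing neurotoxicity/number tested.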

Rattus norvegicus [2] = assay: Anticonvulsant activity in Sprague-Dawley rat assessed as protection against maximal electroshock-induced seizures at 30 mg/kg, po after 4 hrs; assay type: functional, organism-based
In short: (§2)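 Sprague-Dawley rats were given 30 mg/kg p.o. in 0.5% methylcellulose. Maximal electroshock was applied at 0.25, 0.5, 1.0, 2.0 and 4 h after dosing. Results are reported as number of rats protected / number tested.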

Rattus norvegicus [3] = assay: Neurotoxicity in Sprague-Dawley rat at 30 mg/kg, po after 2 hrs; assay type: toxicity, organism-based; conditions: in vivo; in short: as §1
Rattus norvegicus [4] = assay: Neurotoxicity in Sprague-Dawley rat at 30 mg/kg, po after 1 hr; assay type: toxicity, organism-based; conditions: in vivo; in short: as §1
Rattus norvegicus [5] = assay: Anticonvulsant activity in Sprague-Dawley rat assessed as protection against maximal electroshock-induced seizures at 30 mg/kg, po after 1 hr; assay type: functional, organism-based; in short: as §2
[6] = Neurotoxicity in po dosed Sprague-Dawley rat after 1 hr by rotarod test; assay type: toxicity, organism-based; conditions: in vivo
[7] = Neurotoxicity in ip dosed albino Carworth Farms No.1 mouse after 0.25 hrs by rotarod test; assay type: toxicity, organism-based; conditions: in vivo
Mus musculus [8] = assay: Anticonvulsant activity in ip dosed albino Carworth Farms No.1 mouse assessed as protection against 6-Hz electroshock-induced seizures after 0.25 hrs; assay type: functional; conditions: Carworth Farms No.1, ip
In short: (§3)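 Quantitative i.p. evaluation in Carworth Farms No.1 albino mice, with graded doses in 0.5% methylcellulose. MES, scPTZ or 6-Hz (32 mA) seizure tests were run at 0.25 h.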

in vitro [9] = conditions: human, HepG2 cells
Mus musculus [10] = assay: Anticonvulsant activity in ip dosed albino Carworth Farms No.1 mouse assessed as protection against maximal electroshock-induced seizures after 0.25 hrs; assay type: functional; conditions: Carworth Farms No.1, ip; in short: as §3
in vitro [11] = conditions: human, HepG2 cells; remark: listed apart in the source
Mus musculus [12] = assay: Anticonvulsant activity in albino Carworth Farms No.1 mouse assessed as protection against 6-Hz electroshock-induced seizures at 100 mg/kg, ip after 1 hr; assay type: functional, organism-based
In short: (§4)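 Carworth Farms No.1 albino mice were dosed i.p. at 100 mg/kg (0.5% methylcellulose solution or suspension). 6-Hz seizures were induced at 32 mA at 0.25, 0.5, 1.0, 2.0 and 4 h after injection. Results are given as animals protected / animals tested.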

[13] = Protection index, ratio of TD50 for neurotoxicity in ip dosed albino Carworth Farms No.1 mouse to ED50 for anticonvulsant activity in ip dosed albino Carworth Farms No.1 mouse assessed as protection against subcutaneous dosed pentetrazol-induced seizures; assay type: toxicity, organism-based; conditions: in vivo, intraperitoneal, read-out: Ratio TD50/ED50
In short: (§5)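 Graded i.p. doses in 0.5% methylcellulose were given to albino Carworth Farms No.1 mice. ED50 was determined in MES, scPTZ or 6-Hz (32 mA) tests, and TD50 by rotarod. Both were reported with 95% confidence intervals. PI was calculated as TD50/ED50.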

[14] = Protection index, ratio of TD50 for neurotoxicity in ip dosed albino Carworth Farms No.1 mouse to ED50 for anticonvulsant activity in ip dosed albino Carworth Farms No.1 mouse assessed as protection against 6-Hz electroshock-induced seizures; assay type: toxicity, organism-based; conditions: in vivo, read-out: Ratio TD50/ED50; in short: as §5
Rattus norvegicus [15] = assay: Anticonvulsant activity in po dosed Sprague-Dawley rat assessed as protection against subcutaneous dosed pentetrazol-induced seizures after 1 hr; assay type: functional
In short: (§6)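 Sprague-Dawley rats received graded oral doses suspended or dissolved in 0.5% methylcellulose. Challenge was maximal electroshock or subcutaneous pentetrazol at the stated time after dosing.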

in vitro [16] = conditions: human, HepG2 cells; remark: listed apart in the source
Mus musculus [17] = assay: Anticonvulsant activity in albino Carworth Farms No.1 mouse assessed as protection against 6-Hz electroshock-induced seizures at 100 mg/kg, ip after 4 hrs; assay type: functional, organism-based; in short: as §4
HepG2 = assay: Cytotoxicity against human HepG2 cells assessed as change in cell morphology after 48 hrs by inverted microscopic analysis; assay type: cell-based; conditions: hepg2, 48 h
In short: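 HepG2 cells in EMEM with 10% FBS and antibiotics were seeded at 5 × 10⁴ cells/cm². After 24 h the medium was replaced with fresh medium with or without compound. After 48 h, cells were imaged under interference modulation contrast at 37 °C, 5% CO₂.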

in vitro [18] = conditions: human, HepG2 cells; remark: listed apart in the source
Rattus norvegicus [19] = assay: Anticonvulsant activity in po dosed Sprague-Dawley rat assessed as protection against maximal electroshock-induced seizures after 1 hr; assay type: functional; in short: as §6
Mus musculus [20] = assay: Anticonvulsant activity in ip dosed albino Carworth Farms No.1 mouse assessed as protection against subcutaneous dosed pentetrazol-induced seizures after 0.25 hrs; assay type: functional; conditions: Carworth Farms No.1, 0.25 h; in short: as §3
[21] = Hepatotoxicity against human HepG2 cells assessed as cell viability at 100 uM after 24 hrs by MTT assay relative to control
[22] = Protection index, ratio of TD50 for neurotoxicity in ip dosed albino Carworth Farms No.1 mouse to ED50 for anticonvulsant activity in ip dosed albino Carworth Farms No.1 mouse assessed as protection against maximal electroshock-induced seizures; assay type: toxicity, organism-based; conditions: in vivo, read-out: Ratio TD50/ED50
In short: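 Graded i.p. doses in 0.5% methylcellulose were given to albino Carworth Farms No.1 mice. ED50 was determined in MES, scPTZ or 6-Hz (32 mA) tests, and TD50 by rotarod. PI was calculated as TD50/ED50.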

Rattus norvegicus [23] = assay: Anticonvulsant activity in po dosed Sprague-Dawley rat assessed as protection against subcutaneous dosed pentetrazol-induced seizures after 0.5 hrs; assay type: functional; in short: as §6
Mus musculus [24] = assay: Anticonvulsant activity in albino Carworth Farms No.1 mouse assessed as protection against 6-Hz electroshock-induced seizures at 100 mg/kg, ip after 0.5 hrs; assay type: functional, organism-based; in short: as §4
[25] = Protection index, ratio of TD50 for neurotoxicity in po dosed Sprague-Dawley rat to ED50 for anticonvulsant activity in po dosed Sprague-Dawley rat assessed as subcutaneous dosed pentetrazol-induced seizures; assay type: toxicity, organism-based; conditions: in vivo
Mus musculus [26] = assay: Anticonvulsant activity in albino Carworth Farms No.1 mouse assessed as protection against 6-Hz electroshock-induced seizures at 100 mg/kg, ip after 0.25 hrs; assay type: functional, organism-based; in short: as §4
Rattus norvegicus [27] = assay: Anticonvulsant activity in po dosed Sprague-Dawley rat assessed as protection against maximal electroshock-induced seizures after 0.5 hrs; assay type: functional; in short: as §6
[28] = Neurotoxicity in po dosed Sprague-Dawley rat after 0.5 hrs by rotarod test; assay type: toxicity, organism-based; conditions: in vivo

SMILES: O=C(/C=C/c1ccccc1)N1CCC(O)CC1
- Activity (Rattus norvegicus [1]): Non-toxic
- Activity (Rattus norvegicus [2]): inactive
- Activity (Rattus norvegicus [3]): Non-toxic
- Activity (Rattus norvegicus [4]): Non-toxic
- Activity (Rattus norvegicus [5]): inactive

SMILES: CC(CO)NC(=O)/C=C/c1ccccc1 (racemic)
- TD50 at 1 h [6]: > 250 mg/kg
- TD50 at 0.25 h [7]: 223 mg/kg
- ED50 (Mus musculus [8]): 60.9 mg/kg
- viability at 24 h, 100 µM (in vitro [9]): 89%
- ED50 (Mus musculus [10]): 86.6 mg/kg
- Activity (Rattus norvegicus [1]): Non-toxic
- Activity (Rattus norvegicus [2]): inactive
- viability at 24 h, 25 µM (in vitro [11]): 98%
- Activity (Mus musculus [12]): inactive
- selectivity ratio [13]: 2
- Activity (Rattus norvegicus [3]): Non-toxic
- selectivity ratio [14]: 3.7
- ED50 (Rattus norvegicus [15]): > 250 mg/kg
- viability at 24 h, 10 µM (in vitro [16]): 98%
- Activity (Mus musculus [17]): inactive
- Activity (HepG2): Non-toxic
- viability at 24 h, 50 µM (in vitro [18]): 96%
- Activity (Rattus norvegicus [4]): Non-toxic
- ED50 (Rattus norvegicus [19]): 31 mg/kg
- Activity (Rattus norvegicus [5]): inactive
- ED50 (Mus musculus [20]): 110 mg/kg
- viability at 24 h, 100 µM [21]: 92.2%
- selectivity ratio [22]: 2.6

SMILES: CC(O)CNC(=O)/C=C/c1ccccc1 (racemic)
- ED50 (Rattus norvegicus [23]): 46.2 mg/kg
- TD50 at 0.25 h [7]: 136 mg/kg
- viability at 24 h, 100 µM (in vitro [9]): 85%
- ED50 (Mus musculus [10]): 47.1 mg/kg
- Activity (Rattus norvegicus [1]): Non-toxic
- Activity (Mus musculus [24]): Active
- Activity (Rattus norvegicus [2]): inactive
- viability at 24 h, 25 µM (in vitro [11]): 99%
- Activity (Mus musculus [12]): Active
- selectivity ratio [13]: 1.8
- Activity (Rattus norvegicus [3]): Non-toxic
- viability at 24 h, 10 µM (in vitro [16]): 99%
- Activity (Mus musculus [17]): inactive
- selectivity ratio [25]: > 10.8
- Activity (Mus musculus [26]): Active
- Activity (HepG2): Non-toxic
- viability at 24 h, 50 µM (in vitro [18]): 98%
- Activity (Rattus norvegicus [4]): Non-toxic
- ED50 (Rattus norvegicus [27]): 22.8 mg/kg
- Activity (Rattus norvegicus [5]): inactive
- ED50 (Mus musculus [20]): 77.1 mg/kg
- viability at 24 h, 100 µM [21]: 91.9%
- selectivity ratio [22]: 2.9
- TD50 at 0.5 h [28]: > 500 mg/kg

SMILES: CCC(O)CNC(=O)/C=C/c1ccccc1 (racemic)
- ED50 (Rattus norvegicus [23]): > 250 mg/kg
- viability at 24 h, 100 µM (in vitro [9]): 89%
- Activity (Rattus norvegicus [1]): Non-toxic
- Activity (Rattus norvegicus [2]): inactive
- viability at 24 h, 25 µM (in vitro [11]): 97%
- Activity (Mus musculus [12]): inactive
- Activity (Rattus norvegicus [3]): Non-toxic
- viability at 24 h, 10 µM (in vitro [16]): 98%
- Activity (Mus musculus [17]): inactive
- Activity (Mus musculus [26]): Active
- Activity (HepG2): Non-toxic
- viability at 24 h, 50 µM (in vitro [18]): 92%
- Activity (Rattus norvegicus [4]): Non-toxic
- ED50 (Rattus norvegicus [27]): 41.5 mg/kg
- Activity (Rattus norvegicus [5]): inactive
- viability at 24 h, 100 µM [21]: 85.9%
- TD50 at 0.5 h [28]: > 500 mg/kg

SMILES: CC(C)C(CO)NC(=O)/C=C/c1ccccc1 (racemic)
- TD50 at 0.25 h [7]: 190 mg/kg
- ED50 (Mus musculus [8]): 106 mg/kg
- viability at 24 h, 100 µM (in vitro [9]): 90%
- Activity (Rattus norvegicus [1]): Non-toxic
- Activity (Mus musculus [24]): Active
- Activity (Rattus norvegicus [2]): inactive
- viability at 24 h, 25 µM (in vitro [11]): 98%
- Activity (Mus musculus [12]): inactive
- Activity (Rattus norvegicus [3]): Non-toxic
- selectivity ratio [14]: 1.8
- viability at 24 h, 10 µM (in vitro [16]): 98%
- Activity (Mus musculus [17]): inactive
- Activity (Mus musculus [26]): Active
- Activity (HepG2): Non-toxic
- viability at 24 h, 50 µM (in vitro [18]): 93%
- Activity (Rattus norvegicus [4]): Non-toxic
- Activity (Rattus norvegicus [5]): inactive
- viability at 24 h, 100 µM [21]: 82.2%

— ChEMBL document CHEMBL3739352, “Anticonvulsant activity, crystal structures, and preliminary safety evaluation of N-trans-cinnamoyl derivatives of selected (un)modified aminoalkanols” (Eur J Med Chem, 2016)
